Experimental data published in ChEMBL document CHEMBL4219253, “Positive Modulators of the N-Methyl-d-aspartate Receptor: Structure-Activity Relationship Study of Steroidal 3-Hemiesters” (J Med Chem, 2018).
pEC50: −log10 of the molar value.

Legend:
[1] = molecular target: Glutamate NMDA receptor; Grin1/Grin2c (Rattus norvegicus, UniProt P35439+Q00961); experiment: Positive allosteric modulation of recombinant rat GluN1alpha/GluN2C receptor expressed in HEK293 cells assessed as potentiation of glutamate-induced current response at holding potential -60mV by whole cell voltage clamp method; assay type: cell-based
Outline: (§1)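 HEK293 cells transfected with GluN1-1a, GluN2A, 2B, 2C or 2D and GFP cDNA. Whole-cell voltage clamp at -60 mV, 21–25 °C, series resistance <10 MΩ compensated 80–90%. Compound co-applied with 1 µM glutamate by fast multibarrel perfusion. DMSO 1% in all solutions. […] At least four cells per point.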

[2] = molecular target: T1, Glutamate NMDA receptor; Grin1/Grin2b (Rattus norvegicus) (UniProt P35439+Q00960); experiment: Positive allosteric modulation of recombinant rat GluN1alpha/GluN2B receptor expressed in HEK293 cells assessed as potentiation of glutamate-induced current response at 1 to 100 uM at holding potential -60mV by whole cell voltage clamp method relative to control; assay type: cell-based
Outline: (§2)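 HEK293 cells transfected with GluN1-1a, the GluN2 subunit and GFP. Whole-cell voltage clamp at -60 mV, series resistance <10 MΩ, 80-90% compensation, room temperature (21–25 °C). Compound is co-applied with 1 µM glutamate by multibarrel fast perfusion (exchange ~10 ms). DMSO is held at 1% in all test and control solutions. Readout is % potentiation of the glutamate-evoked current.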

[3] = molecular target: T2, Glutamate NMDA receptor; Grin1/Grin2a (Rattus norvegicus) (UniProt P35439+Q00959); experiment: Positive allosteric modulation of recombinant rat GluN1alpha/GluN2A receptor expressed in HEK293 cells assessed as potentiation of glutamate-induced current response at 1 to 30 uM at holding potential -60mV by whole cell voltage clamp method relative to control; assay type: cell-based; outline: as §1
[4] = molecular target: T1, Glutamate NMDA receptor; Grin1/Grin2b (Rattus norvegicus); experiment: Positive allosteric modulation of recombinant rat GluN1alpha/GluN2B receptor expressed in HEK293 cells assessed as potentiation of glutamate-induced current response at 30 uM at holding potential -60mV cotreated with 1 mM glutamate by whole cell voltage clamp method relative to control; assay type: cell-based
Outline: (§3)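 HEK293 cells expressing GluN1-1a/GluN2B, whole-cell voltage clamp at -60 mV, 21–25 °C. Compound at 30 µM was given in one of three ways: co-applied with 1 µM glutamate, co-applied with 1 mM glutamate, or pre-applied before 1 mM glutamate. Delivery by fast perfusion, DMSO 1% throughout. Potentiation relative to the control glutamate response.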

[5] = molecular target: Glutamate NMDA receptor; Grin1/Grin2a (Rattus norvegicus, UniProt P35439+Q00959); experiment: Positive allosteric modulation of recombinant rat GluN1alpha/GluN2A receptor expressed in HEK293 cells assessed as potentiation of glutamate-induced current response at holding potential -60mV by whole cell voltage clamp method; assay type: cell-based; outline: as §1
[6] = molecular target: T3, Ionotropic glutamate receptor NMDA 1/2D (Rattus norvegicus) (UniProt P35439+Q62645); experiment: Positive allosteric modulation of recombinant rat GluN1alpha/GluN2D receptor expressed in HEK293 cells assessed as potentiation of glutamate-induced current response at 30 uM at holding potential -60mV by whole cell voltage clamp method relative to control; assay type: cell-based; outline: as §1
[7] = molecular target: T3, Ionotropic glutamate receptor NMDA 1/2D (Rattus norvegicus); experiment: Positive allosteric modulation of recombinant rat GluN1alpha/GluN2D receptor expressed in HEK293 cells assessed as potentiation of glutamate-induced current response at 1 to 30 uM at holding potential -60mV by whole cell voltage clamp method relative to control; assay type: cell-based; outline: as §1
[8] = molecular target: T4, Glutamate NMDA receptor; Grin1/Grin2c (Rattus norvegicus) (UniProt P35439+Q00961); experiment: Positive allosteric modulation of recombinant rat GluN1alpha/GluN2C receptor expressed in HEK293 cells assessed as potentiation of glutamate-induced current response at 1 to 30 uM at holding potential -60mV by whole cell voltage clamp method relative to control; assay type: cell-based; outline: as §1
[9] = molecular target: T1, Glutamate NMDA receptor; Grin1/Grin2b (Rattus norvegicus); experiment: Positive allosteric modulation of recombinant rat GluN1alpha/GluN2B receptor expressed in HEK293 cells assessed as potentiation of glutamate-induced current response at 30 uM at holding potential -60mV pretreated with cells followed by 1 mM glutamate addition by whole cell voltage clamp method relative to control; assay type: cell-based; outline: as §3
[10] = molecular target: T1, Glutamate NMDA receptor; Grin1/Grin2b (Rattus norvegicus); experiment: Positive allosteric modulation of recombinant rat GluN1alpha/GluN2B receptor expressed in HEK293 cells assessed as potentiation of glutamate-induced current response at 1 to 30 uM at holding potential -60mV by whole cell voltage clamp method relative to control; assay type: cell-based; outline: as §1
[11] = molecular target: Glutamate NMDA receptor; Grin1/Grin2b (Rattus norvegicus, UniProt P35439+Q00960); experiment: Positive allosteric modulation of recombinant rat GluN1alpha/GluN2B receptor expressed in HEK293 cells assessed as potentiation of glutamate-induced current response at holding potential -60mV by whole cell voltage clamp method; assay type: cell-based
Outline: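 HEK293 cells transfected with GluN1-1a, GluN2A, 2B, 2C or 2D and GFP cDNA. Whole-cell voltage clamp at -60 mV, 21–25 °C, series resistance <10 MΩ compensated 80–90%. Compound co-applied with 1 µM glutamate by fast multibarrel perfusion. DMSO 1% in all solutions. At least four cells per point.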

[12] = molecular target: T2, Glutamate NMDA receptor; Grin1/Grin2a (Rattus norvegicus); experiment: Positive allosteric modulation of recombinant rat GluN1alpha/GluN2A receptor expressed in HEK293 cells assessed as potentiation of glutamate-induced current response at 30 uM at holding potential -60mV by whole cell voltage clamp method relative to control; assay type: cell-based; outline: as §1
Rattus norvegicus [13] = species on record: Rattus norvegicus; experiment: Positive allosteric modulation of AMPAR in rat hippocampal neuron assessed as potentiation of AMPA-induced current response at 30 uM in presence of cyclothiazide by whole cell voltage clamp method relative to control
Outline: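 Cultured hippocampal neurons, whole-cell voltage clamp at -60 mV, room temperature (21–25 °C). AMPAR current evoked by 5 µM AMPA; bath also held 10 µM cyclothiazide, 50 µM D-AP5, 10 µM bicuculline, 0.5 µM TTX. Compound co-applied by fast multibarrel perfusion. DMSO 1% in all test and control solutions. Effect expressed relative to control response.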

Rattus norvegicus [14] = species on record: Rattus norvegicus; experiment: Positive allosteric modulation of GABAR in rat hippocampal neuron assessed as potentiation of GABA-induced current response at 30 uM in presence of cyclothiazide by whole cell voltage clamp method relative to control
[15] = molecular target: T4, Glutamate NMDA receptor; Grin1/Grin2c (Rattus norvegicus); experiment: Positive allosteric modulation of recombinant rat GluN1alpha/GluN2C receptor expressed in HEK293 cells assessed as potentiation of glutamate-induced current response at 30 uM at holding potential -60mV by whole cell voltage clamp method relative to control; assay type: cell-based; outline: as §1
[16] = molecular target: T1, Glutamate NMDA receptor; Grin1/Grin2b (Rattus norvegicus); experiment: Positive allosteric modulation of recombinant rat GluN1alpha/GluN2B receptor expressed in HEK293 cells assessed as potentiation of glutamate-induced current response at 100 uM at holding potential -60mV by whole cell voltage clamp method relative to control; assay type: cell-based; outline: as §2
[17] = molecular target: Ionotropic glutamate receptor NMDA 1/2D (Rattus norvegicus, UniProt P35439+Q62645); experiment: Positive allosteric modulation of recombinant rat GluN1alpha/GluN2D receptor expressed in HEK293 cells assessed as potentiation of glutamate-induced current response at holding potential -60mV by whole cell voltage clamp method; assay type: cell-based; outline: as §1
[18] = molecular target: T1, Glutamate NMDA receptor; Grin1/Grin2b (Rattus norvegicus); experiment: Positive allosteric modulation of recombinant rat GluN1alpha/GluN2B receptor expressed in HEK293 cells assessed as potentiation of glutamate-induced current response at 30 uM at holding potential -60mV cotreated with 1 uM glutamate by whole cell voltage clamp method relative to control; assay type: cell-based; outline: as §3
[19] = molecular target: T1, Glutamate NMDA receptor; Grin1/Grin2b (Rattus norvegicus); experiment: Positive allosteric modulation of recombinant rat GluN1alpha/GluN2B receptor expressed in HEK293 cells assessed as potentiation of glutamate-induced current response at 30 uM at holding potential -60mV by whole cell voltage clamp method relative to control; assay type: cell-based; outline: as §1
[20] = molecular target: Glutamate NMDA receptor (Rattus norvegicus) (UniProt P35439+Q00959+Q00960+Q00961+Q62645+Q8VHN2+Q9R1M7); experiment: Positive allosteric modulation of NMDAR in rat hippocampal neuron assessed as potentiation of NMDA-induced current response at 30 uM by whole cell voltage clamp method relative to control
Outline: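 Native NMDARs in cultured hippocampal neurons, whole-cell voltage clamp at -60 mV, 21–25 °C. Bath also held 10 µM CNQX, 10 µM bicuculline, 0.5 µM TTX. Compound co-applied with 1 µM glutamate by fast perfusion (~10 ms exchange). DMSO 1% throughout. Potentiation relative to control glutamate response.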

SMILES: CC(=O)[C@H]1CC[C@H]2[C@@H]3CC=C4C[C@@H](OC(=O)CCCCC(=O)O)CC[C@]4(C)[C@H]3CC[C@]12C
- pEC50 [1]: 4.98
- Emax [2]: 151%
- Emax [3]: 203%
- Activity [4]: 75%
- pEC50 [5]: 5.05
- Activity [6]: 88%
- Emax [7]: 115%
- Emax [8]: 145%
- Activity [9]: 134%
- Emax [10]: 157%
- pEC50 [11]: 5.04 to 5.07
- Activity [12]: 192%
- Activity (Rattus norvegicus [13]): -7%
- Activity (Rattus norvegicus [14]): -90%
- Activity [15]: 118%
- Activity [16]: 614%
- pEC50 [17]: 4.89
- Activity [18]: 136%
- Activity [19]: 137%
- Activity [20]: 138%
